According to ChEMBL document CHEMBL3792371 (Bioorg Med Chem Lett, 2016):

Key:
[1] = biological target: Sodium-dependent dopamine transporter (Rattus norvegicus, UniProt P23977); test: Inhibition of DAT in rat striatal synaptosomes assessed as reduction of [3H]dopamine uptake preincubated for 5 mins followed by [3H]dopamine addition measured after 10 mins by liquid scintillation spectrometric method; assay type: subcellular, Striatum
In short: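 Rat striatum homogenized in ice-cold 0.32 M sucrose with 5 mM NaHCO3 (pH 7.4), spun at 2000g and then 20,000g. Synaptosomes (20 µg protein) were resuspended in oxygenated Krebs'-HEPES buffer (pH 7.4) with pargyline and ascorbic acid. Inhibitor was 0.1 nM–1 mM final (7–9 concentrations), run in duplicate at 34 °C. [3H]DA was 10 nM final. Nonspecific uptake was defined with 10 µM GBR 12909. Reactions were filtered on GF/B filters. Specific uptake was expressed as % of control, n = 3–4 rats.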

[2] = biological target: Sodium-dependent serotonin transporter (Rattus norvegicus, UniProt P31652); test: Inhibition of SERT in rat striatal synaptosomes assessed as reduction of [3H]5-HT uptake preincubated for 5 mins followed by [3H]5-HT addition measured after 10 mins by liquid scintillation spectrometric method; assay type: subcellular, Striatum
In short: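 Rat striatal synaptosomes were made as for the DAT assay: 20 µg protein in oxygenated Krebs'-HEPES buffer (pH 7.4) containing pargyline and ascorbic acid. Inhibitor was 0.1 nM–1 mM final (7–9 concentrations), run in duplicate at 34 °C. [3H]5-HT was 10 nM final. Nonspecific uptake was defined with 10 µM fluoxetine. Filters were washed with ice-cold Krebs' buffer containing 1 mM catechol. Specific uptake was expressed as % of control, n = 4 rats.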

[3] = biological target: Synaptic vesicular amine transporter (Rattus norvegicus, UniProt Q01827); test: Inhibition of VMAT2 in rat striatal synaptic vesicle assessed as reduction of [3H]dopamine uptake after 8 mins by liquid scintillation spectrometric method
In short: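 Vesicles prepared from rat striata by sucrose homogenisation, osmotic shock and differential centrifugation. Inhibitor at 0.1 nM–10 mM with 0.1 µM [3H]DA. Filtration, then scintillation counting. n = 3–4 rats.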

Rattus norvegicus [4] = species: Rattus norvegicus; test: Selectivity ratio of Ki for SERT in rat striatal synaptosomes to Ki for VMAT2 in rat striatal synaptic vesicle; assay type: subcellular
In short: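 Ratio of SERT Ki to VMAT2 Ki. […] 10 nM [3H]5-HT then added for 10 min at 34°C. Nonspecific uptake measured with 10 µM fluoxetine. n = 4 rats. VMAT2 Ki from vesicular [3H]DA uptake.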

Rattus norvegicus [5] = species: Rattus norvegicus; test: Selectivity ratio of Ki for DAT in rat striatal synaptosomes to Ki for VMAT2 in rat striatal synaptic vesicle; assay type: subcellular
In short: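 Ratio of DAT Ki to VMAT2 Ki. […] 10 nM [3H]DA then added for 10 min at 34°C. Nonspecific uptake measured with 10 µM GBR 12909. VMAT2 Ki from vesicular [3H]DA uptake.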

Sodium-dependent dopamine transporter, sequence (P23977 whole entry): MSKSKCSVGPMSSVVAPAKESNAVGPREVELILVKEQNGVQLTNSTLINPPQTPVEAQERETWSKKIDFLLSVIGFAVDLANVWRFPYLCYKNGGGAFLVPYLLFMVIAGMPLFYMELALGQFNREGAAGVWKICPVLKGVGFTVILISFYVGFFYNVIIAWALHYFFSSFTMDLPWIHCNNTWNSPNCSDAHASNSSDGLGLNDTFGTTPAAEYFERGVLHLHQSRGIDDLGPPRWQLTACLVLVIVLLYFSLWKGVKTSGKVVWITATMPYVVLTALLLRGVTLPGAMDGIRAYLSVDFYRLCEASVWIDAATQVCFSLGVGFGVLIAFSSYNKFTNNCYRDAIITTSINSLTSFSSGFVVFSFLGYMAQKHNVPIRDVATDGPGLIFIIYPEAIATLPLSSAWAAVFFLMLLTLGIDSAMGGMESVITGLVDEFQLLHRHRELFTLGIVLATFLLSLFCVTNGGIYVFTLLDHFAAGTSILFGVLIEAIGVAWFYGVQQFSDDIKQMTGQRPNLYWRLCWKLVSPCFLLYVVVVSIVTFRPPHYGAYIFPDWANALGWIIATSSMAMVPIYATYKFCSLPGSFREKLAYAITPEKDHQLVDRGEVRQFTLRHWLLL
Synaptic vesicular amine transporter, sequence (Q01827 whole entry): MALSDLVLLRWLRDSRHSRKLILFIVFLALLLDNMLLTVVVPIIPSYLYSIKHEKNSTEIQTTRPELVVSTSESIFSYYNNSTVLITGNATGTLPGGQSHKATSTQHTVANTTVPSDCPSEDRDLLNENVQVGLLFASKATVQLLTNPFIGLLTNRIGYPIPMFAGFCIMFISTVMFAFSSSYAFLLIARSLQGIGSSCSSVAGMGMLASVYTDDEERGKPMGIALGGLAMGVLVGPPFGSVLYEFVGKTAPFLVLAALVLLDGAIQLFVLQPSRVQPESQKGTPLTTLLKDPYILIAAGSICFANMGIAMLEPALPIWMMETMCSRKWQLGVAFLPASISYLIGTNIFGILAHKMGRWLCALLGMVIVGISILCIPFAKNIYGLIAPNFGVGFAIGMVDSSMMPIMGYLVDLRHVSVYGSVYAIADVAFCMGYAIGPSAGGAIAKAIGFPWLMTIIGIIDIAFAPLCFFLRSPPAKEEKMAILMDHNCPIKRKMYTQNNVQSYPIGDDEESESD
Sodium-dependent serotonin transporter, sequence (P31652 whole entry): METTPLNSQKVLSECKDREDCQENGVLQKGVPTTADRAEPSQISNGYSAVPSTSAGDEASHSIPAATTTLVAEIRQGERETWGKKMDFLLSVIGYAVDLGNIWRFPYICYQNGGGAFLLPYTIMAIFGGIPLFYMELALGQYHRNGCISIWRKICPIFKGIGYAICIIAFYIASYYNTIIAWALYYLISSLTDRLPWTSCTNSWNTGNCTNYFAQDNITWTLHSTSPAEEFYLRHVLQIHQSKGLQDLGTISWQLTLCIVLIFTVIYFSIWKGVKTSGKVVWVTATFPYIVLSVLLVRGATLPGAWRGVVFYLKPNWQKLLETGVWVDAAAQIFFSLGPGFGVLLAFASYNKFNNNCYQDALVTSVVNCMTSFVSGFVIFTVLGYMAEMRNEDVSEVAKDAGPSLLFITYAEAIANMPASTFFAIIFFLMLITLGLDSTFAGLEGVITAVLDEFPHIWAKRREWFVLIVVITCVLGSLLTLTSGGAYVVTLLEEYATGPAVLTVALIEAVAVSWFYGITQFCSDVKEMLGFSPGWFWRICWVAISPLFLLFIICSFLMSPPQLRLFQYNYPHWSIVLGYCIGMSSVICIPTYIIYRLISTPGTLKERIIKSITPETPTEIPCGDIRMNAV

With `Oc1ccc(CC[C@H]2CCC[C@@H](CCc3ccc(OCCF)cc3)N2)cc1` the Ki [1] was 1660 nM, the Ki [2] was 1.05 µM and the Ki [3] was 32 nM.

With `OC[C@H](O)CN1[C@@H](CCc2ccc(O)cc2)CCC[C@H]1CCc1ccc(O)cc1` the Ki [1] was 1430 nM, the Ki [2] was 12.9 µM and the Ratio Ki (Rattus norvegicus [4]) was 331. It also gave a Ki [3] of 39 nM.

With `CN1[C@@H](CCc2ccc(OCCF)cc2)CCC[C@H]1CCc1ccc(OCCF)cc1` the Ki [1] was 3430 nM, the Ki [2] was 7.43 µM and the Ki [3] was 140 nM.

With `COc1ccc(CC[C@H]2CCC[C@@H](CCc3ccc(OC)cc3)N2C[C@@H](O)CO)cc1` the Ki [1] was 1440 nM and the Ki [2] was 9.36 µM.

With `OC[C@H](O)CN1[C@@H](CCc2ccc(OCCF)cc2)CCC[C@H]1CCc1ccc(OCCF)cc1` the Ki [1] was 3690 nM, the Ratio Ki (Rattus norvegicus [5]) was 30 and the Ki [2] was 33 µM. For the same compound, the Ratio Ki (Rattus norvegicus [4]) was 275 and the Ki [3] was 120 nM.

For `CC(=O)Oc1ccc(CC[C@H]2CCC[C@@H](CCc3ccc(OC(C)=O)cc3)N2)cc1`, the Ki [1] was 1470 nM, the Ki [2] was 2.13 µM and the Ki [3] was 220 nM.

`CN1[C@@H](CCc2ccccc2)CCC[C@H]1CCc1ccccc1` [LOBELANE] showed a Ki [1] of 1050 nM and a Ki [2] of 3.6 µM.

In the case of `CN1[C@@H](CCc2ccc(O)cc2)CCC[C@H]1CCc1ccc(OCCF)cc1`, the Ki [1] is reported as 2970 nM, the Ratio Ki (Rattus norvegicus [5]) is reported as 96 and the Ki [2] is reported as 10.4 µM. For the same compound, the Ratio Ki (Rattus norvegicus [4]) was 335 and the Ki [3] was 31 nM.

`Oc1ccc(CC[C@H]2CCC[C@@H](CCc3ccc(O)cc3)N2)cc1` showed a Ki [1] of 866 nM, a Ki [2] of 1.03 µM and a Ki [3] of 31 nM.

In the case of `CC(=O)Oc1ccc(CC[C@H]2CCC[C@@H](CCc3ccc(OC(C)=O)cc3)N2C)cc1`, the Ki [1] is reported as 2130 nM, the Ki [2] is reported as 11.6 µM and the Ratio Ki (Rattus norvegicus [4]) is reported as 163. For the same compound, the Ki [3] was 71 nM.

`FCCOc1ccc(CC[C@H]2CCC[C@@H](CCc3ccc(OCCF)cc3)N2)cc1` gave a Ki [1] of 1670 nM, a Ki [2] of 0.64 µM and a Ki [3] of 40 nM.

In the case of `OC[C@H](O)CN1[C@@H](CCc2ccc(O)cc2)CCC[C@H]1CCc1ccc(OCCF)cc1`, the Ki [1] is reported as 5470 nM, the Ratio Ki (Rattus norvegicus [5]) is reported as 87 and the Ki [2] is reported as 1.43 µM. For the same compound, the Ki [3] was 63 nM.

`CN1[C@@H](CCc2ccc(O)cc2)CCC[C@H]1CCc1ccc(O)cc1` gave a Ki [1] of 1350 nM, a Ki [2] of 12 µM and a Ratio Ki (Rattus norvegicus [4]) of 260. It also gave a Ki [3] of 46 nM.
